The values that follow come from ChEMBL document CHEMBL3393048, “Discovery of potent cytotoxic ortho-aryl chalcones as new scaffold targeting tubulin and mitosis with affinity-based fluorescence” (J Med Chem, 2014).

Holding throughout (type): functional, cell-based
For assay [1], the system named is HepG2. The experiment in a line: Antiproliferative activity against human HepG2 cells after 48 hrs by SRB method. The settings on record: HepG2, 48 h. Put shortly: (§1)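 SRB assay. Cells in DMEM high glucose with 10% FBS were seeded at 5000/well and grown 24 h; a day-0 plate was fixed at that point. Compounds were added in triplicate for 48 h. IC50 came from nonlinear regression of dose–response curves from at least two independent experiments.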

Assay [2] is described as follows: Antiproliferative activity against human CNE2 cells after 48 hrs by SRB method. The settings on record: CNE-2, 48 h. Put shortly: as §1
Assay [3] concerns MCF7. Kind of assay: Antiproliferative activity against human MCF7 cells after 48 hrs by SRB method. The settings on record: MCF7, 48 h. The procedure, abridged: as §1
In assay [4] the test system is A549. The experiment in a line: Antiproliferative activity against human A549 cells after 48 hrs by SRB method. Particulars: A549, 48 h. Put shortly:
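SRB assay. Cells in DMEM high glucose with 10% FBS were seeded at 5000/well and grown 24 h; a day-0 plate was fixed at that point. Compounds were added in triplicate for 48 h. Cells were fixed with TCA at 4 °C for 1 h, stained with 0.4% SRB, and the dye was solubilized in 10 mM Tris pH 10.4. OD was read at 515 nm with day-0 OD subtracted. IC50 came from nonlinear regression of dose–response curves from at least two independent experiments.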

Assay [5] relates to SW480. The experiment in a line: Antiproliferative activity against human SW480 cells after 48 hrs by SRB method. Particulars: SW480, 48 h. The procedure, abridged:
as §1

With `COc1cc(CNC(=O)c2ccccc2-c2ccc(F)cc2)cc(OC)c1OC`, the half-inhibitory concentration (IC50) in assay [1], in assay [2], in assay [3], in assay [4] and in assay [5] was more than 50 µM each time.
In the case of `COc1ccc(/C=C/C(=O)c2ccccc2-c2ccc(F)nc2)cc1OC`, the IC50 in assay [1] is 1 µM; in assay [2], 1.6 µM; in assay [3], 2.8 µM; in assay [4], 1.2 µM; in assay [5], 1.3 µM.
The like results for `COc1ccc(OC)c(/C=C/C(=O)c2ccccc2-c2ccc(F)cc2)c1` were, in that order, 0.52 µM, 0.75 µM, 1.7 µM, 1.1 µM and 2.4 µM.
`COc1ccc(/C=C/C(=O)c2ccccc2-c2ccc(F)cc2)cc1OC`: the IC50 in assay [1] was 0.095 µM; in assay [2] it was 0.081 µM; in assay [3], 0.24 µM; in assay [4] it was 0.44 µM; in assay [5], 0.57 µM.
For the compound `COc1ccc(/C=C/C(=O)c2ccccc2-c2ccc(F)nc2)cc1`, the IC50 in assay [1] worked out at 0.29 µM; in assay [2], 0.16 µM; in assay [3], 2.7 µM; in assay [4], 0.93 µM; in assay [5], 0.33 µM.
As for `COc1ccc(C(=O)/C=C/c2ccccc2-c2ccc(F)cc2)cc1`, the IC50 in assay [1] was 6.3 µM; in assay [2], 9 µM; in assay [3], 8.8 µM; in assay [4] it was 8.2 µM; in assay [5], 8.4 µM.
With `COc1ccc(CNC(=O)c2ccccc2-c2ccc(F)cc2)cc1`, the IC50 in assay [1], in assay [2], in assay [3], in assay [4] and in assay [5] was more than 50 µM in each case.
For `COc1cc(C(=O)/C=C/c2ccccc2-c2ccc(F)nc2)ccc1O`, the 50% inhibitory concentration (IC50) was determined as 9.9 µM in assay [1]; 19 µM in assay [2]; 27 µM in assay [3]; 13 µM in assay [4]; 8.5 µM in assay [5].
Take `COc1ccc(C(=O)/C=C/c2ccccc2-c2ccc(F)cc2)cc1OC`: the 50% inhibitory concentration (IC50) stood at 6.6 µM in assay [1]; 7.6 µM in assay [2]; 7.1 µM in assay [3]; 7.5 µM in assay [4]; 8.3 µM in assay [5].
The like results for `COc1ccc(C(=O)/C=C/c2ccccc2-c2ccc(F)nc2)cc1O` were, in that order, 1.8 µM, 2.1 µM, 2 µM, 3.2 µM and 1.6 µM.
For `COc1ccc(/C=C/C(=O)c2ccccc2-c2cccnc2)cc1`, the concentration for half-maximal inhibition (IC50) in assay [1] was found to be 0.097 µM; in assay [2], 0.064 µM; in assay [3], 0.83 µM; in assay [4] it was 0.58 µM; in assay [5], 0.2 µM.
The like results for `COc1ccc(C(=O)/C=C/c2ccccc2-c2ccc(F)nc2)cc1OC` were, in that order, 17 µM, 17 µM, 41 µM, 17 µM and 15 µM.
Regarding `COc1ccc(/C=C/C(=O)c2ccccc2-c2ccc(OC)c(OC)c2)cc1`, the IC50 amounted to 0.6 µM in assay [1]; 0.32 µM in assay [2]; 1.1 µM in assay [3]; 1.6 µM in assay [4]; 0.89 µM in assay [5].
Take `O=C(/C=C/c1ccccc1-c1ccc(F)nc1)c1cccc(O)c1`: the 50% inhibitory concentration (IC50) in assay [1] was 6.4 µM; in assay [2], 8.7 µM; in assay [3], 12 µM; in assay [4] it was 6.9 µM; in assay [5] it was 7.4 µM.
`COc1cc(C(=O)/C=C/c2ccccc2-c2ccc(F)cc2)cc(OC)c1OC`: the IC50 stood at 12 µM in assay [1]; 3.8 µM in assay [2]; 9.1 µM in assay [3]; 2.2 µM in assay [4]; 2.2 µM in assay [5].
Consider `COc1cc(C(=O)/C=C/c2ccccc2-c2ccc(F)cc2)ccc1O`, for which the concentration for half-maximal inhibition (IC50) in assay [1] worked out at 3.1 µM; in assay [2], 4.8 µM; in assay [3], 5.4 µM; in assay [4], 4.6 µM; in assay [5], 4.2 µM.
